ChEMBL document CHEMBL1153925, “Synthesis, characterization and biological activity of ring-substituted 6-benzylamino-9-tetrahydropyran-2-yl and 9-tetrahydrofuran-2-ylpurine derivatives” (Bioorg Med Chem, 2009)
Activity calls are given as the source filed them. The calls are words filed in the database; no cut-off is given here.

What follows are molecules tested on Nicotiana tabacum (assay: Cytokinin activity in tobacco callus assessed as stimulation of callus growth relative to 6-benzylaminopurine).
Assay type: functional, organism-based
Method in brief: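 Compounds dissolved in DMSO, diluted with water to 5 × 10^-2 M stock, then diluted in medium to 10^-8 to 10^-4 M. Final DMSO ≤0.2%; solvent control 0.2% DMSO. Readout was cytokinin-dependent tobacco callus growth. Activity is expressed relative to 10^-6 M BAP (=100%) at each compound's optimal concentration. Five replicates per concentration; whole test run at least twice.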

Structure (SMILES)	Activity
COc1ccc(CNc2ncnc3c2ncn3C2CCCCO2)cc1OC (centres undefined)	inactive
COc1ccc(CNc2ncnc3c2ncn3C2CCCCO2)c(OC)c1OC (centres undefined)	inactive
COc1cc(CNc2ncnc3c2ncn3C2CCCCO2)cc(OC)c1 (centres undefined)	inactive
COc1ccc(CNc2ncnc3c2ncn3C2CCCCO2)c(OC)c1 (centres undefined)	inactive
